# Activity calls are given as the source filed them.
# Key:
# THP-1 [1] = experiment: Antiinflammatory activity against LPS-stimulated human THP-1 cells assessed reduction in IL-1beta level pretreated at 5 uM for 1 hr followed by LPS stimulation and measured upto 24 hrs by ELISA analysis; format: functional, cell-based
# In short: (§1)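 THP-1 cells pre-treated with compound for 1 h (5 μM or 1 μM, depending on the compound), then stimulated with 100 ng/mL LPS. Culture supernatant was taken at 24 h, and TNF-α, IL-6 or IL-1β was measured by sandwich ELISA at 450 nm with 540 nm correction; four biological replicates.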
# THP-1 [2] = experiment: Antiinflammatory activity against LPS-stimulated human THP-1 cells assessed reduction in TNFalpha level pretreated at 5 uM for 1 hr followed by LPS stimulation and measured upto 24 hrs by ELISA analysis; format: functional, cell-based; in short: as §1
# THP-1 [3] = experiment: Antiinflammatory activity against LPS-stimulated human THP-1 cells assessed as blockage of inflammatory phenotype by measuring m/z ratio at 5 uM pretreated for 1 hr followed by LPS stimulation and measured upto 24 hrs; format: functional, cell-based
# In short: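 THP-1 cells at 1 million/mL, pre-treated with compound at 5 μM for 1 h in technical triplicate, then 100 ng/mL LPS for 24 h. Pellets frozen on dry ice, thawed, washed in 100 mM Tris–HCl pH 7.5 at 4 °C. MALDI-TOF MS read-out is the normalized m/z 4964/4632 ratio, with a 40% cutoff used for hit calling; three biological replicates.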
# THP-1 [4] = experiment: Antiinflammatory activity against LPS-stimulated human THP-1 cells assessed reduction in IL-6 level pretreated at 5 uM for 1 hr followed by LPS stimulation and measured upto 24 hrs by ELISA analysis; format: functional, cell-based; in short: as §1
# THP-1 [5] = experiment: Inhibition of human Escherichia coli stimulated monocyte activation in human THP-1 cells assessed as decrease in CD44 expression level at 5 uM pretreated for 1 hr and measured up to 24 hrs; format: functional, cell-based
# THP-1 [6] = experiment: Inhibition of human Escherichia coli stimulated monocyte activation in human THP-1 cells assessed as decrease in IL-1beta expression level at 5 uM pretreated for 1 hr and measured up to 24 hrs; format: functional, cell-based
# In short: (§2)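 THP-1 cells pre-treated 1 h with 5 μM compound, then live E. coli up to 24 h. Label-free quantitative proteomics: S-Trap digestion (TCEP reduction, N-ethylmaleimide alkylation, trypsin 2 h at 47 °C), Orbitrap LC–MS/MS with a 180 min gradient. Changes called at FDR <0.05 and 1.5-fold.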
# THP-1 [7] = experiment: Inhibition of human Escherichia coli stimulated monocyte activation in human THP-1 cells assessed as suppression of CD54 expression level at 5 uM pretreated for 1 hr and measured up to 24 hrs by flow cytometric analysis; format: functional, cell-based
# THP-1 [8] = experiment: Antiinflammatory activity against Escherichia coli induced human THP-1 cells assessed as reduction in proinflammatory phenotype at 5 uM for 1 hr followed by Escherichia coli stimulation and measured upto 24 hrs by MALDI-TOF MS analysis; format: functional, cell-based
# In short: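 THP-1 cells pre-treated with compound for 1 h, then infected with live E. coli (MOI 2), spun 500g 5 min, left 15 or 30 min for uptake, then 100 μg/mL gentamicin for 1 h and 20 μg/mL gentamicin thereafter, up to 24 h. Pellets frozen on dry ice, thawed, washed in 100 mM Tris–HCl pH 7.5 at 4 °C, and read by MALDI-TOF MS as the normalized m/z 4964/4632 ratio.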
# OCI-AML2 [9] = experiment: Inhibition of MK2 in Escherichia coli-stimulated human OCI-AML2 cells assessed as reduction inMK2 phosphorylation pretreated for 1 hr followed by Escherichia coli stimulation and measured up to 15 mins by western blot analysis; format: cell-based; conditions: time 1.15 hrs
# Monocyte = experiment: Antiinflammatory activity against LPS-stimulated human primary monocyte cells assessed reduction in TNFalpha level measured at 24 hrs by ELISA analysis; format: functional, cell-based
# In short: (§3)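 CD14+ monocytes from healthy-donor blood (Lymphoprep, then pan-monocyte isolation) or patient AML cells (cultured in IMDM with 20% FBS, IL-3 and SCF). Cells pre-treated 1 h with 5 μM or 1 μM compound, then 100 ng/mL LPS; TNF-α in supernatant measured by ELISA at 24 h. Four (monocytes) or two (AML) biological replicates, error shown as SD.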
# THP-1 [10] = experiment: Antiinflammatory activity against LPS-stimulated human THP-1 cells assessed as disappearance inflammatory phenotype at 5 uM pretreated for 1 hr followed by LPS stimulation and measured upto 24 hrs by ELISA analysis; format: functional, cell-based
# THP-1 [11] = experiment: Inhibition of cell adhesion in human Escherichia coli stimulated-THP-1 cells by crystal violet staining based assay; format: functional
# In short: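 E. coli-stimulated THP-1 cells washed twice with PBS, fixed 15 min in 4% paraformaldehyde, stained 10 min with 5 mg/mL crystal violet, lysed 30 min in 2% SDS. Absorbance read at 550 nm; four biological replicates.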
# THP-1 [12] = experiment: Inhibition of P38 MAPK pathway in Escherichia coli-stimulated human THP-1 cells assessed as reduction in IL-6 expression at 5 uM pretreated for 1 hr followed by Escherichia coli stimulation and measured up to 24 hrs by ELISA analysis
# In short: (§4)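 THP-1 cells pre-treated 1 h with 5 μM compound, then infected with live E. coli (MOI 2), followed by gentamicin killing of extracellular bacteria. TNF-α, IL-6 or IL-1β in supernatant measured by ELISA at 24 h, absorbance at 450 nm with 540 nm correction.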
# OCI-AML2 [13] = experiment: Antiinflammatory activity against Escherichia coli-stimulated human OCI-AML2 cells assessed reduction in TNFalpha level measured at 24 hrs by ELISA analysis; format: functional, cell-based
# In short: (§5)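 OCI-AML2 cells stimulated with live E. coli (MOI 2, gentamicin protection). TNF-α, IL-6 and IL-1β in culture supernatant measured by ELISA at 24 h post-treatment, 450 nm with 540 nm correction, four biological replicates.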
# [14] = target: Mitogen-activated protein kinase 14 (Homo sapiens) (UniProt Q16539); conditions: THP-1, dose 5.0 µM, time 1.15 hrs
# THP-1 [15] = experiment: Inhibition of human Escherichia coli stimulated monocyte activation in human THP-1 cells assessed as decrease in CD14 expression level at 5 uM pretreated for 1 hr and measured up to 24 hrs; format: functional, cell-based
# THP-1 [16] = experiment: Inhibition of human Escherichia coli stimulated monocyte activation in human THP-1 cells assessed as suppression of CD14 expression level at 5 uM pretreated for 1 hr and measured up to 24 hrs; format: functional, cell-based
# THP-1 [17] = experiment: Inhibition of human Escherichia coli stimulated monocyte activation in human THP-1 cells assessed as suppression of CD49a expression level at 5 uM pretreated for 1 hr and measured up to 24 hrs by flow cytometric analysis; format: functional, cell-based
# OCI-AML2 [18] = experiment: Antiinflammatory activity against Escherichia coli-stimulated human OCI-AML2 cells assessed reduction in IL-6 level measured at 24 hrs by ELISA analysis; format: functional, cell-based; in short: as §5
# THP-1 [19] = experiment: Inhibition of human Escherichia coli stimulated monocyte activation in human THP-1 cells assessed as increase in Filamin-B expression level at 5 uM pretreated for 1 hr and measured up to 24 hrs; format: functional, cell-based; in short: as §2
# THP-1 [20] = experiment: Antiinflammatory activity against LPS-stimulated human THP-1 cells assessed as TNF-alpha secretion pretreated for 1 hr followed by LPS stimulation and measured upto 24 hrs by ELISA analysis; format: functional, cell-based; in short: as §1
# THP-1 [21] = experiment: Inhibition of human Escherichia coli stimulated monocyte activation in human THP-1 cells assessed as decrease in TLR2 expression level at 5 uM pretreated for 1 hr and measured up to 24 hrs; format: functional, cell-based; in short: as §2
# THP-1 [22] = experiment: Inhibition of P38 MAPK pathway in Escherichia coli-stimulated human THP-1 cells assessed as reduction in TNFalpha expression at 5 uM pretreated for 1 hr followed by Escherichia coli stimulation and measured up to 24 hrs by ELISA analysis; in short: as §4
# THP-1 [23] = experiment: Inhibition of human Escherichia coli stimulated monocyte activation in human THP-1 cells assessed as decrease in ICAM-1 expression level at 5 uM pretreated for 1 hr and measured up to 24 hrs; format: functional, cell-based
# [24] = test system: Acute myeloid leukemic cell; experiment: Antiinflammatory activity against LPS-stimulated patient derived primary AML cells assessed reduction in TNFalpha level measured at 24 hrs by ELISA analysis; format: functional, cell-based; conditions: Homo sapiens; in short: as §3
# OCI-AML2 [25] = experiment: Antiinflammatory activity against Escherichia coli-stimulated human OCI-AML2 cells assessed reduction in IL-1beta level measured at 24 hrs by ELISA analysis; format: functional, cell-based; in short: as §5
# THP-1 [26] = experiment: Inhibition of P38 MAPK pathway in Escherichia coli-stimulated human THP-1 cells assessed as reduction in IL-1beta expression at 5 uM pretreated for 1 hr followed by Escherichia coli stimulation and measured upto 24 hrs by ELISA analysis; in short: as §4
# THP-1 [27] = experiment: Inhibition of human Escherichia coli stimulated monocyte activation in human THP-1 cells assessed as upregulation of MMP9 expression level at 5 uM pretreated for 1 hr and measured up to 24 hrs; format: functional, cell-based; in short: as §2
# NCI-H929 = experiment: Inhibition of MK2 in Escherichia coli-stimulated human NCI-H929 cells assessed as reduction in MK2 phosphorylation pretreated for 1 hr followed by Escherichia coli stimulation and measured up to 15 mins by western blot analysis; format: cell-based; conditions: time 1.15 hrs
# THP-1 [28] = experiment: Antiinflammatory activity against LPS-stimulated human THP-1 cells assessed as reduction in TNFalpha level pretreated for 1 hr followed by LPS stimulation and measured upto 24 hrs by ELISA analysis; format: functional, cell-based; in short: as §1
# [29] = target: Mitogen-activated protein kinase 14 (Homo sapiens) (UniProt Q16539); conditions: THP-1, dose 5.0 µM, time 1.15 hrs; remark: listed apart in the source
# [30] = target: MAP kinase-activated protein kinase 2 (Homo sapiens) (UniProt P49137); experiment: Inhibition of MK2 in Escherichia coli -stimulated human THP-1 cells assessed as reduction in p38alpha MAPK phosphorylation at 5 uM pretreated for 1 hr followed by Escherichia coli stimulation and measured up to 15 mins by western blot analysis; format: cell-based; conditions: time 1.15 hrs
# [31] = target: Mitogen-activated protein kinase 14 (Homo sapiens) (UniProt Q16539); experiment: Binding affinity to P38alpha (unknown origin) measured at 0.05 to 333.33 nM after 600 secs by SPR analysis; conditions: dose 0.05-333.33 nM, time 600.0 sec
# In short: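 Biotinylated avidin-p38α was captured on a streptavidin chip from 50 μg/mL, reaching about 7719 RU. A 10-point series (0.05–333.33 nM) ran multicycle at 2 °C against a control surface: 90 s injection at 30 μL/min, then 600 s dissociation.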
# THP-1 [32] = experiment: Inhibition of human Escherichia coli stimulated monocyte activation in human THP-1 cells assessed as increase in ROCK1 expression level at 5 uM pretreated for 1 hr and measured up to 24 hrs; format: functional, cell-based; in short: as §2
# THP-1 [33] = experiment: Inhibition of human Escherichia coli stimulated monocyte activation in human THP-1 cells assessed as […] of CD44 expression level at 5 uM pretreated for 1 hr and measured up to 24 hrs; format: functional, cell-based
# THP-1 [34] = experiment: Antiinflammatory activity against LPS-stimulated human THP-1 cells assessed as reduction in IL-6 level pretreated for 1 hr followed by LPS stimulation and measured upto 24 hrs by ELISA analysis; format: functional, cell-based; in short: as §1
# THP-1 [35] = experiment: Antiinflammatory activity against LPS-stimulated human THP-1 cells assessed as reduction in IL-1beta level pretreated for 1 hr followed by LPS stimulation and measured upto 24 hrs by ELISA analysis; format: functional, cell-based; in short: as §1
# THP-1 [36] = experiment: Inhibition of human Escherichia coli stimulated monocyte activation in human THP-1 cells assessed as decrease in MMP9 expression level at 5 uM pretreated for 1 hr and measured up to 24 hrs; format: functional, cell-based; in short: as §2
# THP-1 [37] = experiment: Inhibition of human Escherichia coli stimulated monocyte activation in human THP-1 cells assessed as suppression of CD11c expression level at 5 uM pretreated for 1 hr and measured up to 24 hrs by flow cytometric analysis; format: functional, cell-based
# Sequence of Mitogen-activated protein kinase 14 (Homo sapiens) (Q16539 whole entry): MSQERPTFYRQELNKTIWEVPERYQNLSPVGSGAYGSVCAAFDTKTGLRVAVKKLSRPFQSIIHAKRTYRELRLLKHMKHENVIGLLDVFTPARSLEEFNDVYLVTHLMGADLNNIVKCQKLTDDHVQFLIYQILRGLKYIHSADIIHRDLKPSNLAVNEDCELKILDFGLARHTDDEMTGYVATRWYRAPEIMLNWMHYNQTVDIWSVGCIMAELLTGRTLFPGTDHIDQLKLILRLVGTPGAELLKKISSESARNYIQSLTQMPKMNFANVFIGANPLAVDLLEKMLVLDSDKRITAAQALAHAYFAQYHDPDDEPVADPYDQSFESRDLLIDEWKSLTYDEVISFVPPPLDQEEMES
# Sequence of MAP kinase-activated protein kinase 2 (Homo sapiens) (P49137 whole entry, looked up): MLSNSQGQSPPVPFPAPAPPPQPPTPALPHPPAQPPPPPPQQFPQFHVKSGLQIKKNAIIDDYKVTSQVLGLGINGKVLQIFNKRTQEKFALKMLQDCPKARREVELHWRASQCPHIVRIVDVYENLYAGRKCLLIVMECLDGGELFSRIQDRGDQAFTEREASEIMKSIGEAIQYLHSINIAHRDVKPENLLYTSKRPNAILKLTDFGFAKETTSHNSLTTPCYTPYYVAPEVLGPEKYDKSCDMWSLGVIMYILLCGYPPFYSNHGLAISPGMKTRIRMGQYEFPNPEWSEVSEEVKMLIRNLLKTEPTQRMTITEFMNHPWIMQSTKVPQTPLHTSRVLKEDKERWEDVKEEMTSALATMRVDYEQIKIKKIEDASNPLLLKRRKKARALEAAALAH
smiles,measurement,setting,value
CCN1CCN(Cc2ccc(NC(=O)c3ccc(C)c(Oc4ccnc5[nH]ccc45)c3)cc2C(F)(F)F)CC1,Activity,THP-1 [1],Active
same,Activity,THP-1 [2],Active
same,Activity,THP-1 [3],Active
same,Activity,THP-1 [4],Active
Cc1cn(-c2cc(NC(=O)c3ccc(C)c(Nc4nccc(-c5cccnc5)n4)c3)cc(C(F)(F)F)c2)cn1 [NILOTINIB],inhibition,THP-1 [5],Active
same,inhibition,THP-1 [6],Active
same,inhibition,THP-1 [7],Active
same,Activity,THP-1 [8],Active
same,inhibition,OCI-AML2 [9],Active
same,Activity,Monocyte,Active
same,Activity,THP-1 [10],Active
same,inhibition,THP-1 [11],Active
same,inhibition,THP-1 [12],Active
same,Activity,OCI-AML2 [13],Active
same,Tm,[14],55.1 °C
same,inhibition,THP-1 [15],Active
same,inhibition,THP-1 [16],Active
same,inhibition,THP-1 [17],Active
same,Activity,OCI-AML2 [18],Active
same,inhibition,THP-1 [19],Active
same,IC50,THP-1 [20],400 nM
same,inhibition,THP-1 [21],Active
same,inhibition,THP-1 [22],Active
same,inhibition,THP-1 [23],Active
same,Activity,[24],Active
same,Activity,OCI-AML2 [25],Active
same,inhibition,THP-1 [26],Active
same,inhibition,THP-1 [27],Active
same,inhibition,NCI-H929,Active
same,Activity,THP-1 [28],Active
same,Tm,[29],60.7 °C
same,inhibition,[30],Active
same,Activity,[31],Active
same,inhibition,THP-1 [32],Active
same,inhibition,THP-1 [33],Active
same,Activity,THP-1 [34],Active
same,Activity,THP-1 [35],Active
same,inhibition,THP-1 [36],Active
same,inhibition,THP-1 [37],Active

# Source: ChEMBL document CHEMBL5113533 (J Med Chem, 2022)
